Test results: ChEMBL document CHEMBL3804761, “Synthesis of a stable and orally bioavailable englerin analogue” (Bioorg Med Chem Lett, 2016)

Columns and labels:
Format in all cases: functional
[1] = Growth inhibition of human Caki1 cells incubated for 48 hrs by sulforhodamine B assay; conditions: CAKI-1, 48 h
How it was run: (§1)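 NCI 60-cell-line panel, standard protocol. Cells exposed to compound for two days, growth read by sulforhodamine B staining. Tested at five 10-fold dilutions, top concentration 100 µM, to give dose-response curves.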

[2] = Growth inhibition of human OVCAR4 cells incubated for 48 hrs by sulforhodamine B assay; conditions: OVCAR-4, 48 h; how it was run: as §1
[3] = Growth inhibition of human SKOV3 cells assessed as cell growth at 10 uM incubated for 48 hrs by sulforhodamine B assay relative to control; conditions: SK-OV-3, 48 h, read-out: Activity
How it was run: (§2)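 Run in the standard NCI 60-cell-line screen. Cells were exposed to drug for two days, and the read-out was sulforhodamine B staining. Compound was tested at a single final concentration of 10 µM in every line, and results are reported as growth percent.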

[4] = tested on: T47D; test: Growth inhibition of human T47D cells assessed as cell growth at 10 uM incubated for 48 hrs by sulforhodamine B assay relative to control; conditions: read-out: Activity
How it was run: (§3)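 NCI 60-cell line standard protocol, one-dose screen: single final concentration 10 µM, 2-day drug exposure, sulforhodamine B (SRB) endpoint; read-out is growth percent relative to untreated control.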

[5] = Growth inhibition of human HL-60(TB) cells incubated for 48 hrs by sulforhodamine B assay; conditions: HL-60, 48 h; how it was run: as §1
[6] = tested on: Malme-3M; test: Growth inhibition of human MALME-3M cells incubated for 48 hrs by sulforhodamine B assay; how it was run: as §1
[7] = Growth inhibition of human LOXIMVI cells incubated for 48 hrs by sulforhodamine B assay; conditions: LOX IMVI; how it was run: as §1
[8] = tested on: KM12; test: Growth inhibition of human KM12 cells assessed as cell growth at 10 uM incubated for 48 hrs by sulforhodamine B assay relative to control; conditions: KM12, 48 h, read-out: Activity; how it was run: as §2
[9] = Growth inhibition of human HCC2998 cells assessed as cell growth at 10 uM incubated for 48 hrs by sulforhodamine B assay relative to control; conditions: HCC 2998, 48 h, read-out: Activity
How it was run: (§4)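 Single-dose screen in the NCI 60-cell-line panel at one final concentration of 10 µM. Two-day drug exposure with a sulforhodamine B endpoint. Values are growth percent for each cell line.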

[10] = tested on: SK-MEL-5; test: Growth inhibition of human SK-MEL-5 cells incubated for 48 hrs by sulforhodamine B assay; conditions: SK-MEL-5, 48 h; how it was run: as §1
[11] = Growth inhibition of human OVCAR5 cells assessed as cell growth at 10 uM incubated for 48 hrs by sulforhodamine B assay relative to control; conditions: OVCAR-5, 48 h, read-out: Activity; how it was run: as §2
[12] = Growth inhibition of human OVCAR5 cells incubated for 48 hrs by sulforhodamine B assay; conditions: OVCAR-5, 48 h; how it was run: as §1
[13] = Growth inhibition of human LOXIMVI cells assessed as cell growth at 10 uM incubated for 48 hrs by sulforhodamine B assay relative to control; conditions: LOX IMVI, read-out: Activity; how it was run: as §4
[14] = Growth inhibition of human HOP62 cells incubated for 48 hrs by sulforhodamine B assay; conditions: HOP-62, 48 h; how it was run: as §1
[15] = tested on: MDA-MB-231; test: Growth inhibition of human MDA-MB-231 cells assessed as cell growth at 10 uM incubated for 48 hrs by sulforhodamine B assay relative to control; conditions: MDA-MB-231, 48 h, read-out: Activity; how it was run: as §2
[16] = tested on: A498; test: Growth inhibition of human A498 cells incubated for 48 hrs by sulforhodamine B assay; conditions: A498, 48 h
[17] = Growth inhibition of human PC3 cells incubated for 48 hrs by sulforhodamine B assay; conditions: PC-3, 48 h; how it was run: as §1
[18] = Growth inhibition of human Hs 578T cells assessed as cell growth at 10 uM incubated for 48 hrs by sulforhodamine B assay relative to control; conditions: read-out: Activity
[19] = Growth inhibition of human HOP92 cells incubated for 48 hrs by sulforhodamine B assay; conditions: HOP-92, 48 h; how it was run: as §1
[20] = Growth inhibition of human HCC2998 cells incubated for 48 hrs by sulforhodamine B assay; conditions: HCC 2998, 48 h; how it was run: as §1
[21] = tested on: SR; test: Growth inhibition of human SR cells incubated for 48 hrs by sulforhodamine B assay
How it was run: (§5)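 Tested in the standard NCI 60-cell-line protocol with two-day drug exposure and a sulforhodamine B endpoint. Compounds were first screened at a single final concentration of 10 µM, reported as growth percent. They were then run as five 10-fold dilutions starting from a high concentration of 100 µM to give dose-response curves.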

[22] = tested on: NCI/ADR-RES; test: Growth inhibition of human NCI/ADR-RES cells incubated for 48 hrs by sulforhodamine B assay; how it was run: as §1
[23] = Growth inhibition of human UACC257 cells incubated for 48 hrs by sulforhodamine B assay; conditions: UACC-257, 48 h; how it was run: as §5
[24] = Growth inhibition of human UACC257 cells assessed as cell growth at 10 uM incubated for 48 hrs by sulforhodamine B assay relative to control; conditions: UACC-257, 48 h, read-out: Activity; how it was run: as §3
[25] = tested on: NCI-H23; test: Growth inhibition of human NCI-H23 cells assessed as cell growth at 10 uM incubated for 48 hrs by sulforhodamine B assay relative to control; conditions: NCI-H23, 48 h, read-out: Activity; how it was run: as §2
[26] = tested on: MDA-MB-468; test: Growth inhibition of human MDA-MB-468 cells incubated for 48 hrs by sulforhodamine B assay; conditions: MDA-MB-468, 48 h; how it was run: as §1
[27] = read-out: pLC50 (the source's name) (converted)

In the case of C/C(=C\C(=O)O[C@H]1[C@@H]2[C@H](C)CC[C@H]2[C@]2(C)O[C@@]1(C(C)C)C[C@H]2NC(=O)CO)c1ccccc1, the GI50 [1] was 40.7 µM, the LC50 [1] was > 100 µM and the TGI ([1]; read-out: pTGI (converted)) was > 100 µM. The GI50 [2] was 35.5 µM, the LC50 (concentration killing 50% of cells) [2] was > 100 µM and the TGI ([2]; read-out: pTGI (converted)) was > 100 µM. For the same compound, the growth at 10 µM [3] was 110%, the growth at 10 µM [4] was 89.3% and the GI50 [5] was 17.8 µM. For the same compound, the CC50 [5, 27] was > 100 µM, the TGI ([5]; read-out: pTGI (converted)) was 61.7 µM and the GI50 [6] was 26.3 µM. For the same compound, the LC50 [6] was > 100 µM, the TGI ([6]; read-out: pTGI (converted)) was > 100 µM and the GI50 [7] was 27.5 µM. The LC50 [7] was > 100 µM, the TGI ([7]; read-out: pTGI (converted)) was > 100 µM and the growth at 10 µM [8] was 112%. The growth at 10 µM [9] was 104%, the GI50 [10] was 19.5 µM and the LC50 [10] was 95.5 µM. For the same compound, the TGI ([10]; read-out: pTGI (converted)) was 43.7 µM, the growth at 10 µM [11] was 119% and the GI50 [12] was 70.8 µM. For the same compound, the LC50 [12] was > 100 µM, the TGI ([12]; read-out: pTGI (converted)) was > 100 µM and the growth at 10 µM [13] was 100%. For the same compound, the GI50 [14] was 43.7 µM, the LC50 [14] was > 100 µM and the TGI ([14]; read-out: pTGI (converted)) was > 100 µM. It also gave a growth at 10 µM [15] of 99.6%, an LC50 [16] of 23.4 µM and a GI50 ([16]; read-out: GI50) of 1.15 µM. For the same compound, the GI50 ([16]; read-out: pGI50 (converted)) was 1.15 µM, the TGI ([16]; read-out: pTGI (converted)) was 4.27 µM and the GI50 [17] was 18.6 µM. The CC50 [17, 27] was > 100 µM, the TGI ([17]; read-out: pTGI (converted)) was > 100 µM and the growth at 10 µM [18] was -8.92%. For the same compound, the GI50 [19] was 21.9 µM, the LC50 [19] was > 100 µM and the TGI ([19]; read-out: pTGI (converted)) was 81.3 µM. For the same compound, the GI50 [20] was 34.7 µM, the LC50 [20] was > 100 µM and the TGI ([20]; read-out: pTGI (converted)) was > 100 µM. For the same compound, the GI50 [21] was 26.3 µM, the LC50 [21] was > 100 µM and the TGI ([21]; read-out: pTGI (converted)) was 74.1 µM. The GI50 [22] was 7.94 µM, the LC50 [22] was > 100 µM and the TGI ([22]; read-out: pTGI (converted)) was 69.2 µM. For the same compound, the GI50 [23] was 34.7 µM, the CC50 [23, 27] was > 100 µM and the TGI ([23]; read-out: pTGI (converted)) was > 100 µM. For the same compound, the growth at 10 µM [24] was 92.4%, the growth at 10 µM [25] was 97.7% and the GI50 [26] was 28.8 µM. The CC50 [26, 27] was > 100 µM and the TGI ([26]; read-out: pTGI (converted)) was > 100 µM.
